Experimental findings from PMC5575935 (Journal of the American Chemical Society, 2017) are described below.

Positions count from the first letter of the chain named. Bounds are passed on as bounds.

One test relates to MAP2K6 and other MAP2Ks. Nature of the test: LanthaScreen Eu binding assays on MAP2K family members. Also noted: species or system human. Conditions: LanthaScreen Eu assays and initial IDUP assay. For orientation: Time-resolved FRET reads energy transfer from a long-lived donor to a nearby acceptor.
In test [1] the target is T1, MAP2K6 (Homo sapiens, UniProt P52564).
T1 sequence (P52564 1-334): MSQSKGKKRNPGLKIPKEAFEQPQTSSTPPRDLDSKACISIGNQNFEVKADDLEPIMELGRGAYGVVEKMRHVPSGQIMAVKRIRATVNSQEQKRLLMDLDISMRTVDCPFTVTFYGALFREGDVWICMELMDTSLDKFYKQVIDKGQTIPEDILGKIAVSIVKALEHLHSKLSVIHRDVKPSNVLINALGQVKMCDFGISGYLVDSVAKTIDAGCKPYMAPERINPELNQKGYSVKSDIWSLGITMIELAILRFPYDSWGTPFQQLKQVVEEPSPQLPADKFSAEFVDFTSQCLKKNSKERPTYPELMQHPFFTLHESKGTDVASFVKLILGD
The experiment in a line: IDUP library × library selection, enrichment of ligand:protein barcodes. The format is binding. Put shortly:
(§1)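 Kinases were expressed as SNAP fusions by transient transfection of pDEST-SNAP-kinase vectors into HEK293T cells. Each unpurified lysate was labelled with a 31-nt benzylguanine-linked oligonucleotide carrying a unique 6-nt barcode and a common 3′ 8-nt hybridization region. The pooled protein library was combined with 2 pmol of an equimolar library of 136 DNA-linked compounds. IDUP primer extension followed, and extended products encoding protein:ligand pairs were PCR-amplified for barcode enrichment.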

Test [2] concerns the target T2, C38A point mutant of MAP2K6EE (Homo sapiens, UniProt P52564, C38A/S207E/T211E).
T2 sequence (P52564 1-334 C38A/S207E/T211E): T1 sequence (P52564 1-334) with C38A, S207E, T211E
The experiment in a line: Z′-LYTE kinase activity after preincubation with EA and dialysis. The format is biochemical. Particulars: C38A MAP2K6EE preincubated with 100 µM EA, then dialyzed; vs DMSO. Put shortly:
(§2)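 The kinase, either MAP2K6EE (S207E/T211E) or its C38A variant, was incubated with 100 µM test compound or DMSO. It was then dialyzed to remove free compound. Z′-LYTE kinase activity was measured as a function of kinase concentration.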

Test [3] deals with T3, MAP2K6EE (constitutively active MAP2K6 mutant, S207E and T211E) (Homo sapiens, UniProt P52564, S207E/T211E).
T3 sequence (P52564 1-334 S207E/T211E): T1 sequence (P52564 1-334) with S207E, T211E
Described as above. The format is biochemical. Particulars: MAP2K6EE incubated with 100 µM EA, then dialyzed into EA-free buffer; vs DMSO. Put shortly: as §2

The target in test [4] is T4, GSK3α (Homo sapiens, UniProt P49840). The experiment in a line: Z′-LYTE kinase inhibition assay. The format is biochemical. Particulars: non-DNA tagged ligand.
Test [5] addresses T4, GSK3α. The experiment in a line: IDUP library × library selection, enrichment of ligand:protein barcodes. The format is binding. Put shortly: as §1
The target of test [6] is T1, MAP2K6. The experiment in a line: Z′-LYTE kinase inhibition assay. Particulars: nonelectrophilic analogs relative to EA. The format is biochemical.

T4 sequence (P49840 whole entry): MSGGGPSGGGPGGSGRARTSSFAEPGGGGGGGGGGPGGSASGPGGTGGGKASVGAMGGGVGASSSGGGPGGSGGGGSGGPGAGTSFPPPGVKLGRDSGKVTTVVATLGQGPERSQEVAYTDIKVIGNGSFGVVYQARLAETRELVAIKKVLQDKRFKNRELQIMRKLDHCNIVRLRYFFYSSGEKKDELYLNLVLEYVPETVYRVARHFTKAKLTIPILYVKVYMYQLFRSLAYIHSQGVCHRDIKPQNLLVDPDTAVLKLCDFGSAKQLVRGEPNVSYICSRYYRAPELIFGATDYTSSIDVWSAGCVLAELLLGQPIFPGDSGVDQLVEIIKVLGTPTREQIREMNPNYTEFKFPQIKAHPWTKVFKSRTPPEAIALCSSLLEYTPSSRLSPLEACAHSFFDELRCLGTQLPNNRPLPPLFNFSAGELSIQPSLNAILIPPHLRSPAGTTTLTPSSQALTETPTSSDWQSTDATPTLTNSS

Consider `C=C(CC)C(=O)c1ccc(OCC(=O)O)c(Cl)c1Cl` [EA, ethacrynic acid], for which, in the test on MAP2K6 and other MAP2Ks, the “affinity for MAP2K6 compared with other MAP2Ks” value is “higher affinity for MAP2K6 than other MAP2Ks”. Besides, the IDUP enrichment on MAP2K6 [1] turned out to be 4.7 fold. Further, the “loss in inhibition potency” value in test [2] was ~ 3.3 fold. For the same molecule, the “apparent loss of kinase activity” value in test [3] was 9 fold.
Usually IC50 stands for the concentration that gives 50% inhibition. Regarding `Cl.Cn1cc(C2=C(c3c4n(c5ccccc35)CCC(CN)C4)C(=O)NC2=O)c2ccccc21` (centres unmarked) [bisX, bisindolylmaleimide X], the IC50 against GSK3α [4] worked out at 115 nM. Also, the IDUP enrichment on GSK3α [5] came out at 4.7 fold.
Consider `CCC(C)C(=O)c1ccc(OCC(=O)O)c(Cl)c1Cl` (centres unmarked) [dihydro-ethacrynic acid], for which the “fold weaker inhibition of MAP2K6 than EA” value on MAP2K6 [6] was over 30 fold.
`O=C(O)COc1ccc(C(=O)c2cccs2)c(Cl)c1Cl` [tienilic acid]: the “fold weaker inhibition of MAP2K6 than EA” value on MAP2K6 [6] was over 30 fold.
